In the library only some 2.1% were active in any assay of this set; here they are far more common.
EBI2 block: blocks human EBI2 receptor beta-arrestin signaling; P32249; EBI2 beta-arrestin recruitment, luminescence, 7a,25-OHC stimulated; inhibition, % at 5 µM; 360,000 tested, 0.81% active; AID 651636; in the data active = inhibition above about 38%;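 also: enzyme fragment complementation signal reports receptor beta-arrestin coupling in cells; 0% = agonist plus DMSO wells and 100% = wells without agonist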
APJ antag: blocks the human apelin receptor APJ | P35414 | CHO-K1 APJ beta-arrestin complementation, luminescence | inhibition, % at 20 µM | 330,000 tested, 0.32% active | AID 2521;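 active = inhibition above about 40% at 20 µM, limit read from the data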;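 also: cells challenged with 10 nM apelin-13 agonist together with compound; plate controls were apelin-13 plus DMSO wells for no effect and DMSO wells lacking apelin-13 for full effect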
HTR2A ag: mouse HTR2A agonism via beta-arrestin recruitment | P35363 | CHO-K1 mHTR2A beta-arrestin complementation, luminescence; percent of 30 µM serotonin response | activation, % at 7.6 µM | 360,000 tested, 0.66% active | AID 624169;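 active = activation above a run cutoff, the mean activation of all tested compounds plus 3 SD, cut at about 14% in these data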;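 also: 0% = plate median of compound wells and 100% = 30 µM serotonin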
CCR6 antag: CCR6 (human) receptor antagonism; CHO-K1 CCR6 PathHunter beta-arrestin, luminescence, CCL20-stimulated; inhibition, % at 20 µM; 340,000 tested, 0.49% active; AID 493098;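 active = compounds whose inhibition of the agonist-driven luminescence signal at 20 µM reaches about 50%, limit read from the data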;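 also: cells stimulated with CCL20 at 14 nM final; plate controls were DMSO with CCL20 for no effect and DMSO without agonist for full effect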
APJ agonist: agonists of human APJ apelin receptor. CHO-K1 APJ PathHunter beta-arrestin, luminescence; 0% DMSO wells, 100% apelin. 330,000 tested, 0.11% active. activation, % at 20 µM. P35414;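 active = activation more than six SD over the plate average, tested at 20 µM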;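 also: 0% = DMSO alone and 100% = apelin-13 at 10 nM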
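Test system – PathHunter CHO-K1 APJ (AGTRL-1) beta-arrestin reporter cells · Input – 1000 cells/well · Compound – single test compound dose, 20 µM final, 1% DMSO · Times – compound stimulation 90 min at 25 °C, detection 60 min · Technique – beta-gal luminescence · Read-out basis – APJ–arrestin association signal · Control set – negative DMSO alone, positive Apelin-13 at 10 nM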
CXCR6 block: inhibitors of human CXCR6 receptor. O00574. CHO-K1 PathHunter CXCR6 beta-arrestin, luminescence. inhibition, % at 20 µM. 360,000 tested, 0.36% active. AID 602244; in the data active = inhibition above about 34%, passing the limit was not always enough;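 also: antagonist mode with CXCL16 agonist at 10 nM final; 0% = 10 nM CXCL16 with DMSO and 100% = unstimulated wells without agonist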
Target sequence (O00574 whole entry, looked up): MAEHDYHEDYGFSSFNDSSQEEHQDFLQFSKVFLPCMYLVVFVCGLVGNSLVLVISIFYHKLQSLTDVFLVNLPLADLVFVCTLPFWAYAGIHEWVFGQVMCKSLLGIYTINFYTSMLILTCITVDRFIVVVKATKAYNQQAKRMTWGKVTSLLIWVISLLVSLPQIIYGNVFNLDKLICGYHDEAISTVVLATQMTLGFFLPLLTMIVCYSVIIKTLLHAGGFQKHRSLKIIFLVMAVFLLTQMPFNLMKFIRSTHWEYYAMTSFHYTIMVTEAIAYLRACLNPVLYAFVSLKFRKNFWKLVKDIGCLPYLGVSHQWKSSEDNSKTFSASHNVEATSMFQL
OPRM1 ag: activates human mu opioid receptor in HTR2A counterscreen. U2OS OPRM1 beta-arrestin PathHunter, luminescence; DMSO 0%, DAMGO 9.3 µM 100%. activation, % at 9.3 µM. 2,300 tested, 5.3% active. shares compounds with HTR2A ag;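 active = mean activation above the mean of DMSO-only wells plus 3 SD, cut at about 0.5% in these data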
m5-HT2A ag conf: mouse HTR2A agonism confirmed; shares compounds with HTR2A ag; CHO-K1 PathHunter beta-arrestin recruitment, luminescence; DMSO 0%, 30 µM serotonin 100%; activation, % at 7.6 µM; 2,300 tested, 19% active; AID 624381;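 active = mean activation across triplicates above the hit threshold derived in the original primary screen, cut at about 15% in these data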
* marks the source's active call; other numbers are inactive results; / = no result shown.

SMILES	EBI2 block	APJ antag	HTR2A ag	CCR6 antag	APJ agonist	CXCR6 block	OPRM1 ag	m5-HT2A ag conf
COc1ccc(-c2c(C#N)c(SCc3c(C)noc3C)nc3c2C(=O)CC(C)(C)C3)cc1	41	0	18*	18	1	4	-1	-3
COCCC(=O)N1CCC(C(=O)Nc2ccc(Oc3ccccc3)nc2)CC1	1	19	3	4	2	5	/	/
O=C(Nc1ccc(F)cc1)Oc1ccc[nH]c1=O	0	3	15*	2	-4	2	0	-2
CN1CCc2c(sc(NC(=O)Cc3ccccc3)c2C#N)C1	-7	15	18*	2	-3	-2	0	69*
COc1cc(CCCN2C(N)=NC[C@@H]2Cc2ccccc2)cc(OC)c1OC	6	-9	16*	5	-7	0	-1	-6
CCOC(=O)/C=C/C(=O)OCC(=O)Nc1ccc([N+](=O)[O-])cc1	-4	-2	1	1	-2	7	/	/
CSc1nc(C)c(C(=O)Nc2ccccc2)c(-c2ccco2)c1C#N	-19	-7	16*	16	-3	-5	0	-3
CCOC(=O)Cn1c(=O)c(-c2ccccc2NCc2ccccc2)nc2ccccc21	9	22	1	-16	-5	16	/	/
C/C(=N\NC(=S)NCc1ccccc1)c1ccccc1	4	-2	-6	14	-2	6	/	/
CC(=O)C12OC1CC1C3CCC4=CC(=O)CCC4(C)C3CCC12C (configuration not stated)	12	6	16*	8	-1	-6	-1	-2
CCC1(C)CC(CC(=O)O)(c2ccccc2OC)CCO1 (configuration not stated)	-24	12	15*	-18	1	-10	0	1
CN(c1ccc(C(=O)N2CCN(Cc3ccccc3)CC2)cc1)S(=O)(=O)c1ccc(Cl)cc1	0	-5	15*	18	0	-2	0	64*
O=C(NC(=S)Nc1ccccc1Cl)c1cncc(C#Cc2ccccc2)c1	15	29	5	46	-3	31	/	/
COc1cc2ccccc2cc1C(=O)NC1CCCC1	7	4	-10	1	1	-1	/	/
CCN(CC)c1ccc(NC(=O)C2=CCN(S(=O)(=O)c3ccc(F)cc3)CC2)c(C)c1	4	-2	17*	11	-6	-2	-1	-6
CC(=O)C1=CCC(c2cccc(Cl)c2)N(S(=O)(=O)c2ccc(C)cc2)C1 (configuration not stated)	4	/	-5	/	/	-6	/	/
CC(=O)OCCNC(=O)c1cc2ccccc2oc1=O	6	-7	-4	7	-2	0	/	/
c1ccc(COc2cccc(CN3CCN(c4ccccn4)CC3)c2)cc1	-6	-19	36*	-1	-3	3	-1	93*
COc1cc(/C=C(/C#N)c2nc3ccccc3[nH]2)ccc1OCc1ccc(C(=O)O)o1	-3	20	19*	9	-3	6	1.7*	-2
CCc1cccc(C)c1NC(=O)CCCC(=O)O	-6	7	-1	-5	-2	-4	/	/
CC(C)(C)SCCNC(=O)CN(c1ccccc1)S(=O)(=O)c1ccccc1	15	10	-3	10	2	4	/	/
CCOC(=O)c1sc2nc(SCC(=O)N(CC)CC)n(CCCN3CCCC3=O)c(=O)c2c1C	1	17	-6	2	1	4	/	/
O=C1c2cccc3c([N+](=O)[O-])ccc(c23)C(=O)N1O	-14	-55	3	-16	7	-13	/	/
COc1cc(C(=O)Nc2cccc(-c3nncn3C)c2)cc(OC)c1OC	8	7	15*	1	0	4	-1	-4
CCOC(=O)CCCNC(=O)COc1ccccc1C#N	-10	-15	19*	10	5	0	0	10
SMILES	EBI2 block	APJ antag	HTR2A ag	CCR6 antag	APJ agonist	CXCR6 block	OPRM1 ag	m5-HT2A ag conf
COc1cc(C(=O)O)ccc1O	-9	7	28*	-3	5	5	-1	-1
Cc1ccc(OCC(=O)NN=C2C3CC4CC(C3)CC2C4)cc1	5	15	-1	6	-3	-5	/	/
CCCn1nc(NC(=O)c2cccs2)c2cc3cc(C)ccc3nc21	3	-7	-4	25	2	4	/	/
CC(C)Cn1c(=O)c2ccccc2n2c(CCC(=O)NC3CCN(Cc4ccccc4)CC3)nnc12	-3	12	19*	17	2	2	-1	6
CCc1ccc(NC(=O)COC(=O)c2nc3nc(C)cc(C)n3n2)cc1	5	-49	2	7	-3	-3	/	/
O=C(COc1ccc(Cl)cc1)NCCS(=O)(=O)N1CCN(c2ccccc2F)CC1	21	11	16*	12	-3	0	0	2
CCOc1ccc(N2CC(C(=O)Nc3cccc(S(=O)(=O)N4CCCCC4)c3)CC2=O)cc1 (configuration not stated)	39	-8	-5	-16	-1	-5	/	/
Cc1cc(C)c(OCC(=O)N2CCN(c3ncc(C(F)(F)F)cc3Cl)CC2)c(C)c1	9	-7	2	13	-10	2	/	/
Cn1c(Cn2c(=O)sc3ccccc32)nnc1SCC(=O)Nc1ccccc1	2	-72	20*	7	-4	0	0	-5
CCOC(=O)[C@H]1[C@H]2COc3ccc(OC)cc3[C@@H]2N2C(=O)[C@H](C)NC(=O)[C@@]12C	-1	10	20*	-3	0	10	-1	-2
COc1ccc(Cc2c(O)nc(SCC(C)C)[nH]c2=O)cc1	-8	2	14*	12	-4	1	-1	-2
O=C(CS(=O)(=O)c1ccc(Cl)cc1)N1CCN(c2ccccc2)CC1	0	/	0	/	/	-4	/	/
CCCCN(C(=O)/C=C/c1ccc(OC)cc1)C1CCS(=O)(=O)C1 (configuration not stated)	-1	0	0	24	-4	-4	/	/
CC(NC(=O)CSc1nnnn1C1CC1)c1ccccc1Br (configuration not stated)	-1	-1	6	-4	-4	4	/	/

Screening data deposited in PubChem by several laboratories.
